High-throughput results: PubChem BioAssay, several laboratories
Compounds with a hit are over-represented: about 2.2% of the library has one in this group of screens.
APP 5'UTR act = activators of APP 5'UTR luciferase reporter, primary screen, SH-SY5Y cells; SH-SY5Y APP 5'UTR luciferase reporter, luminescence; zero percent = DMSO vehicle wells; activation, % at 2 µM; hit rate 1% among 190,000;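 active means activation above a set limit, based on mean plus 3 SD of controls, cut at about 140% in these data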
PPC-1+TRAIL kill = compounds killing PPC-1 cancer cells with TRAIL present, primary screen, TRAIL potentiator project, ATPLite luminescence, uHTS. cell killing (% activity), % at 4 µM or 5 µM. hit rate 0.41% among 220,000. PPC-1 cells + TRAIL, ATPLite viability luminescence;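 active means cell killing above 50% in the first pass at 4 µM, then a duplicate retest at 5 µM averaging 50% or more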;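 further: plate controls were cells with TRAIL plus DMSO for no effect and medium-only wells lacking cells for full effect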
FLuc act counter = FLuc activators, initial screening, artefact control for FLuc-dependent activation tests, biochemical, ATPlite luminescence | Luciferin 4-monooxygenase (Photinus pyralis), P08659 | ATPlite luciferase biochemical, 10 min; 0 = ATP-free wells, 1 = DMSO control | activation factor at 10 µM | 200,000 tested, under 10 active | AID 1027, 2008;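 active means luciferase activation factor, scaled between plate controls, of at least 2 with compound at 10 µM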
Target sequence (P08659 whole entry, looked up): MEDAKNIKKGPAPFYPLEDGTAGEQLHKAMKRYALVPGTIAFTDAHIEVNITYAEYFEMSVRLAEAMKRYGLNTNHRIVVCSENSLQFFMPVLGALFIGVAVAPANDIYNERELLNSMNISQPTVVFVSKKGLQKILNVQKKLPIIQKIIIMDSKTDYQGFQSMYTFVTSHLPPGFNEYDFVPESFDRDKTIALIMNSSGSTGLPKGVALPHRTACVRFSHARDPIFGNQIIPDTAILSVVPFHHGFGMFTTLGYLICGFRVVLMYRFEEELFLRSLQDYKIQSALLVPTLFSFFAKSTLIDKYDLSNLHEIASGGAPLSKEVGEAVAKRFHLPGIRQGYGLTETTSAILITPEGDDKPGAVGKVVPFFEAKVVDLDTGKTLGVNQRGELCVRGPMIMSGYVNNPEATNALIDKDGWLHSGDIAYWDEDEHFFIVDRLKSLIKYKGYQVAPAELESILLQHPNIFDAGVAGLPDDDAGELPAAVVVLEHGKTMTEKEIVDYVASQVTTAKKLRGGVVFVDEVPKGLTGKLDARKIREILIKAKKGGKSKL
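Assay system: Luciferase/luciferin detection reagent, cell-free biochemical luciferase assay / Read-out: luciferase activation / Benchmarks: No-ATP low control, compound-free enzyme-plus-ATP high control / Medium: PBS buffer for ATP / Detection: luminescence measurement of luciferase light output / Schedule: 10 min at ambient temperature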
FLuc inh counter = firefly luciferase enzyme inhibitors, primary screen, artefact control for luciferase-based inhibitor screens, biochemical, luminescence, ATPLite; Luciferin 4-monooxygenase (Photinus pyralis), P08659; 10 min; inhibition, % at 10 µM; hit rate 1.5% among 200,000; AID 1006, 2008;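 active means inhibition above about 50% when tested at 10 µM, limit read from the data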
NF-kB neuron act = activators of NF-kB expression in neurons, primary screen, cell-based, HTS; human neuronal cells, NF-kB reporter expression; hits give high values; fold change at 12.5 µM; hit rate 1.6% among 190,000; AID 1239, 2008; in the data active means fold change above about 3.3
TRAIL sens C8 = viability loss with TRAIL in NB7+C8 cells, primary screen, TRAIL sensitizer project, cell-based, ATPlite luminescence | inhibition (viability loss, TRAIL sensitization), % at 10 µM | hit rate 1% among 360,000 | AID 624354, 2012;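 active means compounds causing at least 50% loss of cell viability in the single-dose screen, relative to plate controls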
* = called active by the depositor; x = not tested or not shown.

SMILES | APP 5'UTR act | PPC-1+TRAIL kill | FLuc act counter | FLuc inh counter | NF-kB neuron act | TRAIL sens C8
O=C(Nc1ccc2oc(-c3ccccc3)nc2c1)C1CCCO1 (stereo unspecified) | 147* | 17 | 0.5 | 50* | 3.6* | 31
COc1cccc2cc(C(=O)NC3CC4CCC3C4)oc12 (stereo unspecified) | x | x | x | x | x | 18
CCC(N=c1cc(-c2ccc(OC)cc2)oc2ccc(C)cc12)C(=O)O (stereo unspecified) | 147* | 14 | 0.9 | 10 | 3.1 | -4
S=C(Nc1ccccc1Oc1ccccc1)Nc1cccc(Cl)c1Cl | 14 | 3 | 1 | 1 | 1.3 | -3
CCc1cc(C(=O)NNC(=S)Nc2cccc(C)c2)cs1 | 162* | 13 | 0.5 | 51* | 2.8 | 14
Cc1nn(C(=O)c2ccc3c(c2)OCO3)c(N)c1-c1ccccc1 | 12 | 6 | 0.2 | 80* | 1.6 | 4
Cc1ccc(C(=O)CSc2nsc(C)c2C#N)cc1 | 156* | 12 | 1 | 3 | 6* | 3
Oc1ccc(-c2cn3c(n2)SCC3)cc1 | -3 | -3 | 0.9 | 6 | 1.7 | -4
CC(=O)c1sc(NC(=O)c2cccc(C)c2)nc1C | 124 | 18 | 0.5 | 51* | 5.5* | 25
C=CCCC(=O)N1C[C@H]2CON(C)[C@H]2C[C@H]1c1ccc(Br)cc1 | x | x | x | x | x | 2
COC(=O)C(Cc1ccccc1)NC(=O)c1ccc(C)cc1 (stereo unspecified) | 39 | x | 0.4 | 60* | 1.4 | -6
Cc1onc(C(=O)N2CCC(Cc3ccccc3)CC2)c1[N+](=O)[O-] | x | x | x | x | x | 92*
CN=c1scc(-c2ccc([N+](=O)[O-])cc2)n1/N=C/c1ccco1 | 196* | 4 | 0.9 | 8 | 1.5 | 5
Oc1cccc(-c2nc3ccccc3s2)c1 | 116 | -15 | 0.3 | 71* | 9* | 48
C=C(C)COC(=O)C1CC2OC2CC1C(=O)OCC(=C)C (stereo unspecified) | x | x | x | x | x | 11
O=C(c1ccccc1)c1cnc(-c2ccc(Cl)cc2)s1 | 123 | 23 | 0.6 | 36 | 6.6* | 19
COc1ccc(OC)c(-c2nn(-c3ccccc3)cc2C(=O)NC2(C)CCS(=O)(=O)C2)c1 (stereo unspecified) | x | x | x | x | x | -16
CNc1cc(N2CCN(S(=O)(=O)N(C)C)CC2)ccc1[N+](=O)[O-] | 5 | 8 | 1.1 | -8 | 1.2 | -6
CCN(CC)c1ccc(C(=O)OCc2cc(=O)oc3cc(O)ccc23)cc1 | -3 | -24 | 1 | -3 | 1.6 | 50*
Cn1c(N)c(C(=O)COC(=O)c2ccccc2C(=O)c2ccc(Cl)c([N+](=O)[O-])c2)c(=O)n(C)c1=O | x | x | x | x | x | 92*
O=C(COc1ccc(Br)cc1Cl)NC(=S)Nc1ccccn1 | x | x | x | x | x | 22
O=C(N/N=C/C(Br)=C/c1ccccc1)c1cccs1 | 147* | 15 | 0.5 | 46 | 7.5* | 23
CCCCNC(=O)NC1(C(F)(F)F)Oc2ccccc2O1 | -14 | 17 | 1 | -5 | 3.2 | 24
Cc1cc(C(=O)N/N=C2\CC(=O)c3ccccc32)c(C)n1-c1ccccc1 | 108 | 18 | 0.4 | 60* | 1.1 | 54*
CNC(=O)C[C@H]1C(=O)N(c2ccc(OC)cc2)C[C@@H]1C | x | x | x | x | x | 1
SMILES | APP 5'UTR act | PPC-1+TRAIL kill | FLuc act counter | FLuc inh counter | NF-kB neuron act | TRAIL sens C8
Cc1ccc(C(=O)NCC(=O)OCCCOC(=O)CNC(=O)c2ccc(C)c(C)c2)cc1C | x | x | x | x | x | -1
Cc1ccsc1C(=O)NNC(=O)C1C2C=CC(C2)C1C(=O)O (stereo unspecified) | 154* | 20 | 1 | 0 | 1.4 | -8
COc1ccc(/C=N/c2c(-c3ccc(OC)cc3)nc3n2CCS3)cc1 | -16 | -7 | 0.4 | 59* | 1.4 | 18
Cc1[nH]nc(Nc2ccc(O)cc2)c1[N+](=O)[O-] | 26 | x | 1 | -3 | 1.2 | -8
CCc1nc(N)nc(N)c1-c1ccc(NCCN)c([N+](=O)[O-])c1 | x | x | x | x | x | 79*
CC1(C(=O)NS(=O)(=O)Cc2ccccc2)CCN1C(=O)C1(c2ccc(Cl)cc2)CCC1 (stereo unspecified) | x | x | x | x | x | -3
CN1C(=O)SC(Nc2ccccc2)C1=O (stereo unspecified) | 12 | 10 | 1.1 | -7 | 1.1 | -6
CN(C)c1ccc(N=Nc2ccc3ncccc3c2)cc1 | x | x | x | x | x | 71*
